Test results: ChEMBL document CHEMBL1126125, “Synthesis and antibacterial activity of 1-(substituted pyrrolyl)-7-(substituted amino)-6-fluoro-1,4-dihydro-4-oxo-3- quinolinecarboxylic acids” (1992)
Values after ≈ are worked out from the molar mass of the structure shown.

Key:
Staphylococcus aureus = assay: In vitro antibacterial activity against Staphylococcus aureus ATCC 6538p.; type: functional
Method in brief: (§1)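 Agar dilution MIC. Organisms grown overnight in brain-heart infusion broth at 37 °C. Compound stock of 5 mg/mL serially diluted two-fold in BHI agar, giving final test concentrations of 200 to […] μg/mL. Plates incubated 24 h at 37 °C. MIC read as the lowest concentration that inhibited visible growth.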

Escherichia coli = assay: In vitro antibacterial activity against Escherichia coli ATCC 25922.; type: functional; method in brief: as §1

Compound | MIC (Staphylococcus aureus) [µg/mL] | MIC (Escherichia coli) [µg/mL]
O=C(O)c1cn(-c2ccc([N+](=O)[O-])cc2)c2cc(N3CCCC3)c(F)cc2c1=O | > 100 | > 100
CN1CCN(c2cc3c(cc2F)c(=O)c(C(=O)O)cn3-c2ccc(F)cc2)CC1 [DIFLOXACIN] | 0.195 (≈ 0.488 µM) | 0.39 (≈ 0.976 µM)
O=C(O)c1cn(-c2ccc([N+](=O)[O-])cc2)c2cc(Cl)c(F)cc2c1=O | 6.25 (≈ 17.2 µM) | 12.5 (≈ 34.5 µM)
CC1CCCN(c2cc3c(cc2F)c(=O)c(C(=O)O)cn3-c2cn(C)cc2[N+](=O)[O-])C1 (stereo not drawn) | 25 (≈ 58.4 µM) | > 100
Cn1cc(-n2cc(C(=O)O)c(=O)c3cc(F)c(N4CCCC4)cc32)c([N+](=O)[O-])c1 | > 100 | > 100
Cn1cc(-n2cc(C(=O)O)c(=O)c3cc(F)c(N4CCCCC4)cc32)c([N+](=O)[O-])c1 | 50 (≈ 121 µM) | 100 (≈ 241 µM)
CC1CCCN(c2cc3c(cc2F)c(=O)c(C(=O)O)cn3-c2cc([N+](=O)[O-])cn2C)C1 (stereo not drawn) | 3.12 (≈ 7.29 µM) | 100 (≈ 233 µM)
Cn1cc(-n2cc(C(=O)O)c(=O)c3cc(F)c(N4CCCNCC4)cc32)c([N+](=O)[O-])c1 | 100 (≈ 233 µM) | 100 (≈ 233 µM)
Cn1cc(N)c(-n2cc(C(=O)O)c(=O)c3cc(F)c(N4CCNCC4)cc32)c1 | 100 (≈ 259 µM) | 50 (≈ 130 µM)
CN1CCN(c2cc3c(cc2F)c(=O)c(C(=O)O)cn3-c2cc([N+](=O)[O-])cn2C)CC1 | 6.25 (≈ 14.6 µM) | 3.12 (≈ 7.28 µM)
CN1CCN(c2cc3c(cc2F)c(=O)c(C(=O)O)cn3-c2ccc([N+](=O)[O-])cc2)CC1 | 25 (≈ 58.6 µM) | 12.5 (≈ 29.3 µM)
CC1CCN(c2cc3c(cc2F)c(=O)c(C(=O)O)cn3-c2cn(C)cc2[N+](=O)[O-])CC1 | 12.5 (≈ 29.2 µM) | > 100
Cn1cc(-n2cc(C(=O)O)c(=O)c3cc(F)c(Cl)cc32)c([N+](=O)[O-])c1 | 100 (≈ 273 µM) | 100 (≈ 273 µM)
Cn1cc([N+](=O)[O-])cc1-n1cc(C(=O)O)c(=O)c2cc(F)c(Cl)cc21 | 50 (≈ 137 µM) | 100 (≈ 273 µM)
Cn1cc(-n2cc(C(=O)O)c(=O)c3cc(F)c(N4CCNCC4)cc32)c([N+](=O)[O-])c1 | 100 (≈ 241 µM) | 100 (≈ 241 µM)
CC1CCCN(c2cc3c(cc2F)c(=O)c(C(=O)O)cn3-c2ccc([N+](=O)[O-])cc2)C1 (stereo not drawn) | > 100 | > 100
CN1CCN(c2cc3c(cc2F)c(=O)c(C(=O)O)cn3-c2cn(C)cc2[N+](=O)[O-])CC1 | 100 (≈ 233 µM) | 100 (≈ 233 µM)
CC1CN(c2cc3c(cc2F)c(=O)c(C(=O)O)cn3-c2cn(C)cc2[N+](=O)[O-])CCN1 (stereo not drawn) | 100 (≈ 233 µM) | 100 (≈ 233 µM)
Cn1cc([N+](=O)[O-])cc1-n1cc(C(=O)O)c(=O)c2cc(F)c(N3CCCC3)cc21 | 0.78 (≈ 1.95 µM) | 12.5 (≈ 31.2 µM)
